Bioassay records (PubChem BioAssay)
The list is not random: actives were taken first. Their share in the collection is about 3.7%.
Mdm2 MdmX PPI: inhibitors of human Mdm2-MdmX association, primary screen, cell-based, luminescence, split luciferase, SaOS-2, uHTS; SaOS-2 split-luciferase Mdm2/MdmX complementation; hit rate 3% among 330,000; Protein Mdm4 (Homo sapiens) + E3 ubiquitin-protein ligase Mdm2 (Homo sapiens), …; AID 485346, 2010; inhibition, % at 8 µM;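 active = inhibition of at least 50% at 8 µM in the primary screen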
Target sequence (O15151 whole entry, looked up): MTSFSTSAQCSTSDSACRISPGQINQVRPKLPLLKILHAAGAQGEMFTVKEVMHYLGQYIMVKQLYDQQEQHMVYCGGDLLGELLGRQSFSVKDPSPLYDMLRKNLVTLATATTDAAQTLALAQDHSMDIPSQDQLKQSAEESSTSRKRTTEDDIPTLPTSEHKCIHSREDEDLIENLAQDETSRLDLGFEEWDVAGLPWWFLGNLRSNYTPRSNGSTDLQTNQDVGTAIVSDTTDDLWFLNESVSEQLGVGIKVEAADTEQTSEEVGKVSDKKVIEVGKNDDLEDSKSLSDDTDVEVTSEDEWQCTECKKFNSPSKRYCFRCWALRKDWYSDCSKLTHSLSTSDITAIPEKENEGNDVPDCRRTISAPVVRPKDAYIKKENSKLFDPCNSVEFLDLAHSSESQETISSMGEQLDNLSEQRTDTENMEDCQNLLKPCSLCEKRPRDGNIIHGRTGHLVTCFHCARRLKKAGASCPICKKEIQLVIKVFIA
Target sequence (Q00987 whole entry, looked up): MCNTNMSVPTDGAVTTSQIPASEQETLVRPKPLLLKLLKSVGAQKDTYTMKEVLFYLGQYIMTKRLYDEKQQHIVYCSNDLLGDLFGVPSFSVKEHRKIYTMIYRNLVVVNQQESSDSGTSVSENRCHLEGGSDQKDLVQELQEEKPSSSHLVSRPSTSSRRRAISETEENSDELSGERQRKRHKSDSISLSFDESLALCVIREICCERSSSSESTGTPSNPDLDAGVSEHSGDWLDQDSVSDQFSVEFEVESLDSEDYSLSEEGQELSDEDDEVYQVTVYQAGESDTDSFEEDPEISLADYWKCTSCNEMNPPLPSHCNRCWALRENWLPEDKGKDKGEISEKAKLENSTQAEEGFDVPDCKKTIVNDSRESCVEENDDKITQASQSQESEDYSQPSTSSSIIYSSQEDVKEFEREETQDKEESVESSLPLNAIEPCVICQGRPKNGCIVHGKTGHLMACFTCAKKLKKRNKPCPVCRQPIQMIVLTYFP
Beta2AR agonist: beta2AR agonists driving receptor internalization, primary screen, cell-based, FAP fluorogen, flow cytometry | AID 504454, 2011 | response, % (no concentration beside the values) | Am2.2-beta2AR cells | hit rate 0.43% among 340,000 | Beta-2 adrenergic receptor (Homo sapiens), P07550;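 active = response above a set limit, near 3 SD of response in nonfluorescent compounds, cut at about 42% in these data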
Mdm2 ligase inh: MDM2-luciferase reporter signal enhancers, primary screen, MDM2 E3 ligase inhibitor project, cell-based, luminescence, 1536-well. E3 ubiquitin-protein ligase Mdm2 (Homo sapiens), Q00987. cell-based MDM2 ubiquitination luciferase reporter, 2 h; 0 = plate control, 100 = twice control, blank-subtracted. signal enhancement, % at 5 µM. hit rate 0.11% among 210,000. AID 1230, 2008;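 active = signal enhancement of 30% or more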;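 also: luminescence tracks abundance of the self-degrading MDM2-luciferase fusion protein; higher signal means inhibition of MDM2 E3 ligase activity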
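Assay system: stable mammalian line carrying autodegrading MDM2–luciferase fusion reporter; Input: 2000 cells in each well; Compound dosing: single-point 5 µM; Schedule: 2 h compound exposure at 37 °C; Signal: SteadyLite luciferase luminescence after 15 min room-temperature reagent incubation; Evaluation: % luminescence enhancement versus blank-corrected plate control mean; Benchmarks: plate controls and plate blanks.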
UPR XBP1 act: activators of adaptive XBP1 UPR arm, primary screen, cell-based, CHO-XBP1 luciferase reporter, luminescence, uHTS. activation, % at 20 µM. IRE1-XBP1 UPR activation; percent of tunicamycin response, DMSO as zero. hit rate 0.33% among 330,000;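 active = versus positive control, 20 µM dose yields 30% or more activation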;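 also: 100% = tunicamycin at 10 µg/mL and 0% = DMSO only wells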
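Assay system: IRE1-XBP1 luciferase reporter CHO line. Input: 1000 cells/well. Buffer or medium: F12 with 10% serum. Doses: 20 µM, 1% DMSO. Times: overnight seeding at 37 °C, 6 h compound treatment at 37 °C. Technique: Steady-Glo luciferase glow luminescence, 10 min after reagent addition.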
CHOP UPR activ: activators of apoptotic CHOP UPR arm, primary screen, cell-based, CHO-CHOP luciferase reporter, luminescence, uHTS; hit rate 0.34% among 330,000; UPR activation; percent of tunicamycin response over DMSO baseline; activation, % at 10 µM;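 active = at 10 µM dose, activation of 40% or more, normalized to positive control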;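 also: 100% = tunicamycin at 10 µg/mL and 0% = DMSO alone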
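assay system = CHO CHOP reporter cells | amount = 500 CHO-CHOP cells per well | buffer or medium = F12 with 10% FBS | incubation = 16-18 h cell attachment, then 6 h compound exposure, 37 °C | detection = luminescence read with Steady-Glo | read-out = percent activation relative to tunicamycin control | controls = tunicamycin high control, DMSO low control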
Dynein cargo inh: inhibitors of GR-EGFP nuclear translocation, primary screen, dynein cargo transport inhibitor project, imaging, high-content, 3617.4 mouse cells | test concentration mostly 20 µM; stimulated with dexamethasone, 1 µM; active compounds read low | z-score, hits read low | hit rate 0.47% among 220,000 | AID 1381, 2008;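 active = plate z-score of nuclear minus cytoplasmic receptor signal below a set negative limit, without overly bright fluorescence or cell loss, cut at about -3.5 in these data, passing the limit was not always enough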;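 also: z-score of nuclear minus cytoplasmic ring GR-EGFP intensity difference per well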
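Buffer or medium: tet-free, stripped-serum medium; Also added: dexamethasone, 1.0 µM final; Technique: high-content fluorescence imaging after fixation; Times: 48 h induction, 1 h compound, 30 min dex at 37 °C; Read-out: per-cell GR-EGFP intensity, nucleus versus surrounding cytoplasmic ring, well-averaged.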
Mdm2 MdmX conf: Mdm2-MdmX complex disruptors, retested hits, confirmation, luminescence, single concentration; shares compounds with Mdm2 MdmX PPI; Mdm2-MdmX binding, luminescent assay; inhibition, % at 8 µM; hit rate 55% among 10,000; in the data active = inhibition above about 40%
FLuc counter: full-length luciferase signal inhibition, confirmation, counter-screen for Mdm2/MdmX interaction inhibitor project, cell-based, single concentration, SaOS-2; AID 504607, 2011; shares compounds with Mdm2 MdmX PPI; hit rate 77% among 6,200; inhibition, % at 8 µM; SaOS-2 full-length luciferase counterscreen, luminescence;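 active = mean inhibition at 8 µM reaching about 37%, which flags the compound as non-specific, limit read from the data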;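 also: p53-null SaOS-2 cells with luciferase driven by a doxycycline-inducible promoter; compound on cells about two nights before reading with doxycycline added after day one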
* hit, by the source's call; · = no result shown.

SMILES	Mdm2 MdmX PPI	Beta2AR agonist	Mdm2 ligase inh	UPR XBP1 act	CHOP UPR activ	Dynein cargo inh	Mdm2 MdmX conf	others
O=C(CCOc1ccccc1)Nc1ccnn1C1CCN(C(=O)CCC(F)(F)F)CC1	-17	-2	·	-1	2	·	·
CCOC(=O)c1c(C)[nH]c(C(=O)COC(=O)c2ccccc2NC(=O)c2ccco2)c1C	63*	3	5	9	-3	-0.97	16
CCc1ccc(S(=O)(=O)/N=C2\C=C(NS(=O)(=O)c3ccccc3)C(=O)c3ccccc32)cc1	7	14	·	5	2	·	·
COc1ccc2c(c1)OC[C@H]1[C@H]2N2C(=O)c3ccccc3NC(=O)[C@@]2(C)[C@H]1c1ccccc1	50*	-2	·	-4	1	·	36	FLuc counter=54*
O=C(Nc1ccc(Cl)cc1)c1cc2c(cc1O)[nH]c1ccccc12	97*	29	·	-2	3	1.1	93*	FLuc counter=58*
COc1cc(OC)cc(C(=O)O/N=C(\N)c2cccc(C)c2)c1	73*	11	·	2	5	·	44*	FLuc counter=105*
C=C(CCO)C1=CCN(S(=O)(=O)C(C)(C)C)[C@H]1CCO	·	-10	·	·	·	·	·
C[C@]12C(=O)N(c3ccc(C(F)(F)F)cc3)C(=O)N1[C@@H]1c3ccccc3OC[C@@H]1[C@H]2c1ccccc1	50*	7	·	-2	1	·	50*	FLuc counter=74*
CC(C)(C)NC(=O)CN1CCN(C(=O)CCl)CC1	18	-3	-22	-1	4	0.48	·
Cc1ccc(Cl)cc1N1CCN(C(=O)c2cn(C)c(=O)c3c2c2ccccc2n3C)CC1	69*	15	-14	3	1	0.94	63*	FLuc counter=42*
CCN(C(=O)c1cc2c(=O)[nH]c3ccc(C)cc3c2s1)c1cccc(C)c1	50	-3	-7	10	2	-1.1	52*	FLuc counter=64*
C[C@@H]1CN([C@H](C)CO)C(=O)c2cc(NC(=O)Nc3ccc(C(F)(F)F)cc3)ccc2O[C@H]1CN(C)S(=O)(=O)c1cccs1	81*	8	·	6	1	·	51*	FLuc counter=44*
CCc1nc2ccccc2c(C(=O)OCC(=O)Nc2ccc(S(=O)(=O)N3CCOCC3)cc2)c1C	23	16	4	-2	-1	0.028	·
COC(=O)/C=C1\C(=O)N(c2nc3ccccc3s2)C(=S)N1c1ccc(F)cc1	-3	17	-13	12	18	0.95	·
COc1ccc2nc3cc(Cl)ccc3c(Nc3cc(CN4CCCC4)c(O)c(CN4CCCC4)c3)c2n1	99*	·	·	-7	2	·	53*	FLuc counter=77*
O=C(C1=C[C@H](c2ccc(Br)cc2)C[C@H](OCCCCO)O1)N1CCN(Cc2ccc3c(c2)OCO3)CC1	-5	4	·	3	0	-0.27	·
CCN(CC)c1ccc2nc3ccccc3[n+](CC)c2c1	53*	4	·	-3	-1	·	37
CN(Cc1ccccc1)C1(CNC(=O)CCC(F)(F)F)Cc2ccccc2C1	-26	7	·	-4	0	·	·
O=C(Nc1cccnc1Cl)c1cccs1	17	-7	·	3	2	·	·
COc1ccccc1N1CC(C(=O)Nc2ccc(N3CCOCC3)cc2)CC1=O (centres undefined)	-17	1	·	-3	2	·	·
O=C(N/N=C\c1c(O)ccc2ccccc12)c1ccc(S(=O)(=O)N2CCCCC2)cc1	83*	-158	-12	0	-1	1.6	86*	FLuc counter=55*
CC(C)c1ccc(CN2C(=O)NC3(CCCCCC3)C2=O)cc1	18	-3	·	2	2	·	·
COc1ccc(/C(C)=N/OCC(=O)N=Nc2c(O)[nH]c3ccc(Br)cc23)cc1	53*	-5	0	-2	-2	-0.25	-5
O=C(NC(=S)Nc1cccc(Cl)c1N1CCCCC1)c1ccc2c(c1)OCCO2	61*	-5	-5	1	1	0.89	63*	FLuc counter=57*
CN(C)S(=O)(=O)c1cccc(NC(=O)CSc2nc3c(cc2C#N)C(=O)CC(C)(C)C3)c1	57*	16	-6	-3	-1	0.53	51*	FLuc counter=52*
O=C(COC(=O)c1cccc(OC(F)F)c1)Nc1cccc(S(=O)(=O)N2CCCC2)c1	15	-5	·	-4	1	·	·
